Measurements taken from ChEMBL document CHEMBL2062453, “Lead optimization through VLAK protocol: new annelated pyrrolo-pyrimidine derivatives as antitumor agents” (2012).

Columns and labels:
Assay type in all cases: functional
EKVX = test: Cytotoxicity against human EKVX cells assessed as cell growth at 10 uM after 48 hrs by SRB assay relative to control; settings: read-out: Activity
Procedure, shortened: (§1)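 NCI primary screen of about 60 human tumour lines. Cells inoculated and preincubated, then a single test concentration added and cultures incubated 48 h. Result given as percent growth (G%) of treated versus untreated control cells.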

U-251 = test: Cytotoxicity against human U251 cells assessed as cell growth at 10 uM after 48 hrs by SRB assay relative to control; settings: U-251, 48 h, read-out: Activity
Procedure, shortened: (§2)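 NCI single-dose primary screen across about 60 human tumour lines. Each line was inoculated and preincubated on microtiter plates, then exposed to one concentration of agent for 48 h. Growth is reported as percent growth (G%) of treated cells versus untreated control cells.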

SK-MEL-2 = test: Cytotoxicity against human SK-MEL-2 cells assessed as cell growth at 10 uM after 48 hrs by SRB assay relative to control; settings: SK-MEL-2, 48 h, read-out: Activity
T47D = test: Cytotoxicity against human T47D cells assessed as cell growth at 10 uM after 48 hrs by SRB assay relative to control; settings: read-out: Activity; procedure, shortened: as §2
ACHN = test: Cytotoxicity against human ACHN cells assessed as cell growth at 10 uM after 48 hrs by SRB assay relative to control; settings: read-out: Activity; procedure, shortened: as §1
SNB-19 = test: Cytotoxicity against human SNB19 cells assessed as cell growth at 10 uM after 48 hrs by SRB assay relative to control; settings: SNB-19, 48 h, read-out: Activity
HL-60(TB) = test: Cytotoxicity against human HL-60(TB) cells assessed as cell growth at 10 uM after 48 hrs by SRB assay relative to control; settings: HL-60, 48 h, read-out: Activity
HCT-116 = test: Cytotoxicity against human HCT116 cells assessed as cell growth at 10 uM after 48 hrs by SRB assay relative to control; settings: HCT-116, 48 h, read-out: Activity; procedure, shortened: as §1
OVCAR-8 = test: Cytotoxicity against human OVCAR8 cells assessed as cell growth at 10 uM after 48 hrs by SRB assay relative to control; settings: OVCAR-8, 48 h, read-out: Activity
A549 = test: Cytotoxicity against human A549 cells assessed as cell growth at 10 uM after 48 hrs by SRB assay relative to control; settings: A549, 48 h, read-out: Activity; procedure, shortened: as §1
CAKI-1 = test: Cytotoxicity against human Caki1 cells assessed as cell growth at 10 uM after 48 hrs by SRB assay relative to control; settings: CAKI-1, 48 h, read-out: Activity; procedure, shortened: as §1
SW-620 = test: Cytotoxicity against human SW620 cells assessed as cell growth at 10 uM after 48 hrs by SRB assay relative to control; settings: SW-620, 48 h, read-out: Activity; procedure, shortened: as §2
M14 = test: Cytotoxicity against human M14 cells assessed as cell growth at 10 uM after 48 hrs by SRB assay relative to control; settings: M14, 48 h, read-out: Activity; procedure, shortened: as §1
BT-549 = test: Cytotoxicity against human BT549 cells assessed as cell growth at 10 uM after 48 hrs by SRB assay relative to control; settings: BT-549, 48 h, read-out: Activity; procedure, shortened: as §1
SNB-75 = test: Cytotoxicity against human SNB75 cells assessed as cell growth at 10 uM after 48 hrs by SRB assay relative to control; settings: SNB-75, 48 h, read-out: Activity
OVCAR-5 = test: Cytotoxicity against human OVCAR5 cells assessed as cell growth at 10 uM after 48 hrs by SRB assay relative to control; settings: OVCAR-5, 48 h, read-out: Activity
Hs-578T = test: Cytotoxicity against human Hs578T cells assessed as cell growth at 10 uM after 48 hrs by SRB assay relative to control; settings: read-out: Activity; procedure, shortened: as §1
MDA-MB-435 = test: Cytotoxicity against human MDA-MB-435 cells assessed as cell growth at 10 uM after 48 hrs by SRB assay relative to control; settings: MDA-MB-435, 48 h, read-out: Activity
SN12C = test: Cytotoxicity against human SN12C cells assessed as cell growth at 10 uM after 48 hrs by SRB assay relative to control; settings: read-out: Activity
KM12 = test: Cytotoxicity against human KM12 cells assessed as cell growth at 10 uM after 48 hrs by SRB assay relative to control; settings: KM12, 48 h, read-out: Activity; procedure, shortened: as §1
UACC-62 = test: Cytotoxicity against human UACC62 cells assessed as cell growth at 10 uM after 48 hrs by SRB assay relative to control; settings: UACC-62, 48 h, read-out: Activity; procedure, shortened: as §2
UACC-257 = test: Cytotoxicity against human UACC257 cells assessed as cell growth at 10 uM after 48 hrs by SRB assay relative to control; settings: UACC-257, 48 h, read-out: Activity; procedure, shortened: as §2
MDA-MB-468 = test: Cytotoxicity against human MDA-MB-468 cells assessed as cell growth at 10 uM after 48 hrs by SRB assay relative to control; settings: MDA-MB-468, 48 h, read-out: Activity
MCF7 = test: Cytotoxicity against human MCF7 cells assessed as cell growth at 10 uM after 48 hrs by SRB assay relative to control; settings: MCF7, 48 h, read-out: Activity; procedure, shortened: as §1
SK-MEL-5 = test: Cytotoxicity against human SK-MEL-5 cells assessed as cell growth at 10 uM after 48 hrs by SRB assay relative to control; settings: SK-MEL-5, 48 h, read-out: Activity
DU-145 = test: Cytotoxicity against human DU145 cells assessed as cell growth at 10 uM after 48 hrs by SRB assay relative to control; settings: DU-145, 48 h, read-out: Activity; procedure, shortened: as §1
CCRF-CEM = test: Cytotoxicity against human CCRF-CEM cells assessed as cell growth at 10 uM after 48 hrs by SRB assay relative to control; settings: read-out: Activity; procedure, shortened: as §1
SF-295 = test: Cytotoxicity against human SF295 cells assessed as cell growth at 10 uM after 48 hrs by SRB assay relative to control; settings: SF-295, 48 h, read-out: Activity
MDA-MB-231 = test: Cytotoxicity against human MDA-MB-231 cells assessed as cell growth at 10 uM after 48 hrs by SRB assay relative to control; settings: MDA-MB-231, 48 h, read-out: Activity; procedure, shortened: as §1
LOX IMVI = test: Cytotoxicity against human LOXIMVI cells assessed as cell growth at 10 uM after 48 hrs by SRB assay relative to control; settings: read-out: Activity; procedure, shortened: as §1
NCI-H460 = test: Cytotoxicity against human NCI-H460 cells assessed as cell growth at 10 uM after 48 hrs by SRB assay relative to control; settings: NCI-H460, 48 h, read-out: Activity
MOLT-4 = test: Cytotoxicity against human MOLT4 cells assessed as cell growth at 10 uM after 48 hrs by SRB assay relative to control; settings: MOLT-4, 48 h, read-out: Activity
NCI-H322M = test: Cytotoxicity against human NCI-H322M cells assessed as cell growth at 10 uM after 48 hrs by SRB assay relative to control; settings: read-out: Activity

Compound | growth at 10 µM (EKVX) [%] | growth at 10 µM (U-251) [%] | growth at 10 µM (SK-MEL-2) [%] | growth at 10 µM (T47D) [%] | growth at 10 µM (ACHN) [%] | growth at 10 µM (SNB-19) [%] | growth at 10 µM (HL-60(TB)) [%] | growth at 10 µM (HCT-116) [%] | growth at 10 µM (OVCAR-8) [%] | growth at 10 µM (A549) [%] | growth at 10 µM (CAKI-1) [%] | growth at 10 µM (SW-620) [%] | growth at 10 µM (M14) [%] | growth at 10 µM (SNB-75) [%] | growth at 10 µM (OVCAR-5) [%] | growth at 10 µM (Hs-578T) [%] | growth at 10 µM (MDA-MB-435) [%] | growth at 10 µM (SN12C) [%] | growth at 10 µM (KM12) [%] | growth at 10 µM (UACC-62) [%] | other results
CCOC(=O)CCCn1c(C)c(C)c2c1N=C(SC)N1CC(=O)N=C21 | 104 | 105 | 113 | 95 | 110 | 108 | 94 | 111 | 113 | 102 | 108 | 110 | 106 | 90 | 125 | 120 | 122 | 110 | 154 | 106 | growth at 10 µM (BT-549): 119%; growth at 10 µM (UACC-257): 111%; growth at 10 µM (MDA-MB-468): 55%; growth at 10 µM (MCF7): 96%; growth at 10 µM (SK-MEL-5): 100%; growth at 10 µM (DU-145): 149%; growth at 10 µM (CCRF-CEM): 100%; growth at 10 µM (SF-295): 113%; growth at 10 µM (MDA-MB-231): 112%; growth at 10 µM (LOX IMVI): 101%; growth at 10 µM (NCI-H460): 110%; growth at 10 µM (MOLT-4): 98%; growth at 10 µM (NCI-H322M): 111%
CSC1=Nc2c(c(C)c(-c3ccccc3)n2CCCCl)C2=NC(=O)CN12 | 54 | 52 | 75 | 72 | 88 | 81 | 27 | 27 | 88 | 74 | 58 | 44 | 31 | 21 | 86 | 85 | -31 | 86 | 26 | 37 | growth at 10 µM (BT-549): 61%; growth at 10 µM (UACC-257): 84%; growth at 10 µM (MDA-MB-468): 47%; growth at 10 µM (MCF7): 36%; growth at 10 µM (SK-MEL-5): 51%; growth at 10 µM (DU-145): 95%; growth at 10 µM (CCRF-CEM): 52%; growth at 10 µM (SF-295): 43%; growth at 10 µM (MDA-MB-231): 65%; growth at 10 µM (LOX IMVI): 50%; growth at 10 µM (MOLT-4): 51%; growth at 10 µM (NCI-H322M): 82%
CSC1=Nc2c(c(C)c(-c3ccccc3)n2CCCN2CCN(C)CC2)C2=NC(=O)CN12 | 96 | 101 | 92 | 80 | 90 | 96 | 91 | 93 | 93 | 90 | 92 | 101 | 100 | 51 | 99 | 75 | 105 | 96 | 99 | 87 | growth at 10 µM (UACC-257): 100%; growth at 10 µM (MDA-MB-468): 79%; growth at 10 µM (MCF7): 86%; growth at 10 µM (SK-MEL-5): 91%; growth at 10 µM (DU-145): 101%; growth at 10 µM (CCRF-CEM): 86%; growth at 10 µM (SF-295): 110%; growth at 10 µM (MDA-MB-231): 82%; growth at 10 µM (LOX IMVI): 93%; growth at 10 µM (NCI-H460): 101%; growth at 10 µM (MOLT-4): 79%; growth at 10 µM (NCI-H322M): 97%
CSC1=Nc2c(c(C)c(-c3ccccc3)n2CCCN2CCCCC2)C2=NC(=O)CC(C)N12 (centres undefined) | 42 | 12 | 63 | -2 | 67 | 20 | -33 | 43 | 45 | 32 | 67 | 62 | 60 | 50 | 83 | 11 | 26 | 45 | 2 | 54 | growth at 10 µM (UACC-257): 41%; growth at 10 µM (MDA-MB-468): -19%; growth at 10 µM (MCF7): 14%; growth at 10 µM (SK-MEL-5): 10%; growth at 10 µM (DU-145): 48%; growth at 10 µM (CCRF-CEM): 21%; growth at 10 µM (SF-295): 39%; growth at 10 µM (MDA-MB-231): 70%; growth at 10 µM (LOX IMVI): 42%; growth at 10 µM (NCI-H460): 38%; growth at 10 µM (MOLT-4): 68%; growth at 10 µM (NCI-H322M): 62%
